Laboratory results taken from ChEMBL document CHEMBL1126647, “Fluorine-18-labeled progestin ketals: synthesis and target tissue uptake selectivity of potential imaging agents for receptor-positive breast tumors” (J Med Chem, 1993).

Legend:
[1] = biological target: T1, Progesterone receptor (Rattus norvegicus) (UniProt Q63449); assay: Relative binding affinity for progesterone receptor compared to R5020
T1 sequence (whole entry): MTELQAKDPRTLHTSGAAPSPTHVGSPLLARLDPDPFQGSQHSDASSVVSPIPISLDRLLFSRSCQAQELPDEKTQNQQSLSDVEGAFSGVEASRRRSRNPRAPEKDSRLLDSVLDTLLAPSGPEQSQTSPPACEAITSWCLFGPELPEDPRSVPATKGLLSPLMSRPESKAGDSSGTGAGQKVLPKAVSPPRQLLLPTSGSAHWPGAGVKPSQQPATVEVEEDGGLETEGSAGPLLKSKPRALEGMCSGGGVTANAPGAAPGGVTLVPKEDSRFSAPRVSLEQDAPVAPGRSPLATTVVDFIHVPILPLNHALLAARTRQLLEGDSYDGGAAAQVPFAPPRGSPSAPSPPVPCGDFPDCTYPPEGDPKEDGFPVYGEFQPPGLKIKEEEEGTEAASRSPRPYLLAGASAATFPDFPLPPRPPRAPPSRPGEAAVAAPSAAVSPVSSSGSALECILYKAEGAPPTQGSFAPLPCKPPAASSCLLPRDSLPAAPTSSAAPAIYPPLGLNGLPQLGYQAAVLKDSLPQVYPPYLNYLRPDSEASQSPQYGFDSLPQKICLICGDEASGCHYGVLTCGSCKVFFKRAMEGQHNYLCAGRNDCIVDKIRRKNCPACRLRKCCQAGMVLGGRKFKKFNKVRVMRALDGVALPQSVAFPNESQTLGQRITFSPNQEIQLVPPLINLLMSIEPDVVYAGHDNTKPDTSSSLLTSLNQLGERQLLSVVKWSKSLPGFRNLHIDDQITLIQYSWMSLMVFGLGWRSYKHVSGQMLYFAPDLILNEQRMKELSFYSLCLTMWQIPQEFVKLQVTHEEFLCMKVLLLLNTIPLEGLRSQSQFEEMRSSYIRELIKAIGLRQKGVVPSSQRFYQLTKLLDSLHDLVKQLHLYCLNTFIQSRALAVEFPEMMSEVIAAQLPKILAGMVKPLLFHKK

[2] = biological target: T1, Progesterone receptor (Rattus norvegicus); assay: Tissue distribution in kidney 1 hr after [18F]4 injection into estrogen-primed immature rats at normal dose; type: functional, tissue-based
Outline: (§1)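 Female Sprague-Dawley rats, 23 days old, primed with estradiol 5 μg s.c. in 20% ethanol/sunflower oil on two days and used 24 h later. Under ether, they received 51 μCi tracer (30 Ci/mmol) iv via the tail vein in 0.1 mL 10% ethanol/saline. Killed by decapitation at 1 h; tissues weighed and gamma-counted. Results as %ID/g or tissue ratios, mean ± SD, n = 5.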

[3] = Partition coefficient (logP); type: physicochemical; settings: octanol/water
Outline: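 Octanol/water partition measured as log P by the Minick method. For some reference progestins, log P was also measured by shake flask.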

[4] = biological target: T2, Mineralocorticoid receptor (Rattus norvegicus) (UniProt P22199); assay: Relative binding affinity (RBA) for mineralocorticoid receptor compared to aldosterone
T2 sequence (whole entry): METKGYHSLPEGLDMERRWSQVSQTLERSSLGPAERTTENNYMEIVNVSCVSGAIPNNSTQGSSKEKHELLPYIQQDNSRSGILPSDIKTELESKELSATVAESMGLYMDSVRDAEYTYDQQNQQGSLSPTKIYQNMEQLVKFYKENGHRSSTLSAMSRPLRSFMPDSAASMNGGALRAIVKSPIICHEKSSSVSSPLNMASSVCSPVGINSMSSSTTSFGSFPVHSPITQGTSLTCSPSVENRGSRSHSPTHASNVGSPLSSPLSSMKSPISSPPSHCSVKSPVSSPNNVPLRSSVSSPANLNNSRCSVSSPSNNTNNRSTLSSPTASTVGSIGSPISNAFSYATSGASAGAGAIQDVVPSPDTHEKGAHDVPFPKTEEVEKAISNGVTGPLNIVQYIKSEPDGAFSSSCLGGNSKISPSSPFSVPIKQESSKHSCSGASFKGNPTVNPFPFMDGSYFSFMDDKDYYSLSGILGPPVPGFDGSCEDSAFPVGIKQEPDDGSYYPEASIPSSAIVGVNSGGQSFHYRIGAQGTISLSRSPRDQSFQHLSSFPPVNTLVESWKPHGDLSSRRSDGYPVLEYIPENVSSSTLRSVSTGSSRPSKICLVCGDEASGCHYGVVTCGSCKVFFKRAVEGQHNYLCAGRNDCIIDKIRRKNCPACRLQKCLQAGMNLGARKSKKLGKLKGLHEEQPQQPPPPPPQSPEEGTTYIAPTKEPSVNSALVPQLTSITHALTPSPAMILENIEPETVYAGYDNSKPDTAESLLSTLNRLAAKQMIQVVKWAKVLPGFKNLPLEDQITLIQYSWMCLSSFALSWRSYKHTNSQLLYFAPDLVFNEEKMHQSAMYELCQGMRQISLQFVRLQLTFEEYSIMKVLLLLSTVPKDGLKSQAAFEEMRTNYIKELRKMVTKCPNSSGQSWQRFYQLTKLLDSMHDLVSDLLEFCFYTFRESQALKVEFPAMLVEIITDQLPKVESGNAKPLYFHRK

[5] = biological target: T1, Progesterone receptor (Rattus norvegicus); assay: Tissue distribution in muscle 1 hr after [18F]4 injection into estrogen-primed immature rats at normal dose; type: functional, tissue-based; outline: as §1
[6] = biological target: T1, Progesterone receptor (Rattus norvegicus); assay: Tissue distribution in uterus/muscle 1 hr after [18F]4 injection into estrogen-primed immature rats at normal dose; type: functional, tissue-based; outline: as §1
[7] = biological target: T1, Progesterone receptor (Rattus norvegicus); assay: Tissue distribution in uterus 1 hr after [18F]4 injection into estrogen-primed immature rats at normal dose; type: functional, tissue-based; outline: as §1

SMILES | relative binding affinity (RBA) [1] | Injected dose/g [2] | logP [3] | relative binding affinity (RBA) [4] | Injected dose/g [5] | Injected dose/g [6] | Injected dose/g [7]
CC(=O)[C@H]1CC[C@H]2[C@@H]3CCC4=CC(=O)CC[C@]4(C)[C@H]3CC[C@]12C | 13 |  |  |  |  |  | 
CC[C@@H]1C[C@H]2[C@@H]3CCC4=CC(=O)CC[C@@H]4[C@H]3CC[C@]2(C)[C@H]1C(=O)CF | 700 | 1.05% | 4.66 | 3.2 | 0.42% | 16% | 6.43%
CCC(=O)[C@@]1(C)CC[C@H]2[C@@H]3CCC4=CC(=O)CCC4=C3CC[C@@]21C [PROMEGESTONE] | 100 |  | 4.05 | 0.93 |  |  | 
CC[C@@H]1C[C@H]2[C@@H]3CCC4=CC(=O)CC[C@@H]4[C@H]3CC[C@]2(C)[C@H]1C(=O)CO | 200 |  | 4.01 | 0.92 |  |  | 
C[C@]1(c2ccc(F)cc2)O[C@@H]2CC3C4CCC5=CC(=O)CC[C@@H]5C4CC[C@]3(C)[C@]2(C(=O)CO)O1 (stereo partly specified) | 1.3 |  | 4.84 |  |  |  | 
